Assay results published in publication PMC9075408 (Journal of the American Heart Association: Cardiovascular …, 2021).

Legend:
[1] = tested on: IL1β and Arg1 mRNA, brain cortex; test: Inflammatory gene expression; type: in vivo, rat; conditions: brain cortex 96 hours post-ROSC; not statistically significant
Method in brief: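 Male Sprague-Dawley ex-breeder rats underwent 8 min untreated CA and 8 min CPR after gavage with test compound (800 mg/kg per dose) or 1% carboxymethylcellulose vehicle 16 and 2 h before CA; naive rats served as controls. At 96 h post-ROSC, cortical RNA was analysed by SYBR Green real-time PCR with exon-spanning primers and Gapdh reference. Results were calculated by ΔΔCt as fold induction, mean±SD, n=4-6/group, Kruskal-Wallis/Dunn's.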

[2] = Plasma and hippocampal levels of 1-DL-MTRP by HPLC-MS/MS in CA/CPR rats; type: in vivo; conditions: rat
[3] = tested on: rats resuscitated from cardiac arrest; test: Plasma high-sensitivity cardiac troponin T; type: in vivo, rat; conditions: median [quartile 1–quartile 3]
Method in brief: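 Arterial blood was drawn from the femoral cannula into K3-EDTA tubes 15 min before CA and at 4 and 96 h post-ROSC. Rats had received gavage test compound (800 mg/kg per dose) or carboxymethylcellulose vehicle 16 and 2 h pre-CA, then 8 min CA and 8 min CPR. Plasma hs-cTnT was measured by electrochemiluminescence immunoassay and analysed by ordinary 2-way ANOVA with Sidak test.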

[4] = tested on: rats resuscitated from cardiac arrest; test: Neurological deficit score; type: in vivo, rat; conditions: 24, 48, 72, and 96 hours post-ROSC, all time points; score 0 (normal) to 500 (brain death)
[5] = tested on: rats resuscitated from cardiac arrest; test: CPR outcomes and survival in rat model of electrically induced CA/CPR; type: in vivo
[6] = tested on: rats resuscitated from cardiac arrest; test: Myocardial function by transthoracic echocardiography in CA/CPR rats; type: in vivo, rat
Method in brief: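 Rats were pretreated by gavage with test compound (800 mg/kg per dose) or 1% carboxymethylcellulose 16 and 2 h before 8 min untreated CA and 8 min CPR. At 4 and 96 h post-ROSC, LV systolic function was assessed by transthoracic M-mode, 2D, pulsed, color and tissue Doppler echocardiography. Anaesthesia at 96 h was intraperitoneal thiopental 50 mg/kg, with 10 mg/kg recall doses if needed. Analysis used ordinary 2-way ANOVA with Sidak post hoc.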

[7] = tested on: kynurenine pathway (IDO, tryptophan→kynurenine step)
[8] = tested on: rats resuscitated from cardiac arrest; test: Hemodynamics; type: in vivo, rat; conditions: mean±SD
[9] = tested on: kynurenine pathway (IDO, tryptophan→kynurenine step); conditions: 96 hours post-ROSC
[10] = 2 oral doses of 800 mg/kg 16 and 2 hours before CA, 15 minutes pre-CA and 2 hours post-ROSC
[11] = 2 oral doses of 800 mg/kg 16 and 2 hours before CA, 96 hours post-ROSC

## Cn1cc(CC(N)C(=O)O)c2ccccc21 (racemic) [1‐DL‐MTRP, 1‐methyl‐DL‐tryptophan]
[1]
  Arg1 gene expression: tendency towards an increase
  CA-induced IL1β upregulation (mRNA): slightly reduced
[2]; [10]
  1-DL-MTRP plasma concentration, average: 34 µg/mL
  1-DL-MTRP plasma concentration, range: 20 to 40 µg/mL
[2]; [11]
  1-DL-MTRP hippocampal concentration, average: 11.4 µg/g
  1-DL-MTRP plasma concentration, average: 21 µg/mL
[2]; 96 hours post-ROSC
  drug levels (plasma and brain) as molar concentrations: 52 to 96 µM
[3]; PR 4 h
  hs-cTnT: 4965 [2978–5242] pg/mL
[3]; PR 96 h
  hs-cTnT: 64 [36–278] pg/mL
[3]; Pre-CA
  hs-cTnT: 98 [66–111] pg/mL
[4]
  NDS values vs vehicle-treated rats: lower
[5]; 800 mg/kg by gavage 16 and 2 h before CA, 8 min CA, 8 min CPR
  Resuscitation, no./total: 15/17
[5]; median [quartile 1–quartile 3]
  Time to ROSC: 481 [370–482] s
[5]; rat, in vivo
  4-h survival, no./resuscitated: 15/15
  96-h survival, no./resuscitated: 10/15
  Shocks to ROSC: 1 no.
[5]; vehicle 62%
  animals that survived up to 96 hours after CA: 66%
[5]; vehicle 84%
  successfully resuscitated animals: 88%
[6]; PR 4 h
  LVEF: 36.8±3.2%
[6]; PR 96 h
  LVEF: 75.3±3.2%
[7]; 15 minutes pre-CA, P=0.0243
  plasma kynurenine levels, % lower than in vehicle-treated rats: 24%
[7]; PR 2 hours and PR 96 hours, same time points
  plasma kynurenine levels following CA vs vehicle-treated rats: markedly lower than in vehicle‐treated rats
[8]; PR 10 min
  CPP: 57±21 mm Hg
  DAP: 57±21 mm Hg
  HR: 237±54 beats per min
  MAP: 76±20 mm Hg
  SAP: 103±17 mm Hg
[8]; PR 1 h
  CPP: 84±9 mm Hg
  DAP: 84±9 mm Hg
  HR: 335±12 beats per min
  MAP: 96±9 mm Hg
  SAP: 117±9 mm Hg
[8]; PR 2 h
  CPP: 81±12 mm Hg
  DAP: 81±12 mm Hg
  HR: 360±20 beats per min
  MAP: 96±13 mm Hg
  SAP: 118±12 mm Hg
[8]; PR 3 h
  CPP: 75±15 mm Hg
  DAP: 74±15 mm Hg
  HR: 358±23 beats per min
  MAP: 89±16 mm Hg
  SAP: 111±18 mm Hg
[8]; PR 4 h
  CPP: 73±20 mm Hg
  DAP: 78±15 mm Hg
  HR: 351±51 beats per min
  MAP: 94±17 mm Hg
  SAP: 115±17 mm Hg
[8]; Pre-CA
  CPP: 109±13 mm Hg
  DAP: 114±12 mm Hg
  HR: 375±34 beats per min
  MAP: 127±13 mm Hg
  SAP: 151±13 mm Hg
[9]; P=0.0409, comparable to naive rats
  hippocampal kynurenine levels vs vehicle-treated rats: significantly lower than in vehicle‐treated rats
[9]; vs naive rats
  hippocampal 5-HT concentrations: superimposable to those measured in naive rats
